Most compounds without a hit are left out; they make up all but 1.5% or so of the library.
PKA-R1A act: activators of PKA-R1A complex. PKA-R1A dissociation, Cy5-IP20 fluorescence polarization; scaled: DMSO 0%, 113 µM cGMP 100%. activation, % at 11.4 µM. actives 0.083% (n = 340,000). AID 504707;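 active = percent activation above the mean of all tested compounds plus 3 SD, cut at about 19% in these data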;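 also: higher means more PKAc released from R1A so a rise in polarization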
CRFBP-R2 block: CRF-BP/CRF-R2 complex antagonism | HEK293 CRF-R2/CRF-BP, CRF-induced calcium fluorescence | inhibition, % at 11.8 µM | actives 0.59% (n = 350,000);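 active = inhibition of the ligand-induced calcium signal above about 50% at the single tested concentration, limit read from the data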
PKA-R2B act: activators of human PKA-R2B complex; P22694+P31323; PKA-R2B holoenzyme dissociation, Cy5-IP20 fluorescence polarization; R2B truncated from residue 108, S112A mutant; 0% DMSO only, 100% 113 µM cGMP; activation, % at 11.4 µM; actives 0.079% (n = 340,000);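 active = activation above a cutoff set at the mean over all compounds plus 3 SD, cut at about 18% in these data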;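 also: higher means more holoenzyme dissociation and a rise in polarization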
Target sequence (P31323 whole entry, looked up, other chains not shown, the tested form may be a part): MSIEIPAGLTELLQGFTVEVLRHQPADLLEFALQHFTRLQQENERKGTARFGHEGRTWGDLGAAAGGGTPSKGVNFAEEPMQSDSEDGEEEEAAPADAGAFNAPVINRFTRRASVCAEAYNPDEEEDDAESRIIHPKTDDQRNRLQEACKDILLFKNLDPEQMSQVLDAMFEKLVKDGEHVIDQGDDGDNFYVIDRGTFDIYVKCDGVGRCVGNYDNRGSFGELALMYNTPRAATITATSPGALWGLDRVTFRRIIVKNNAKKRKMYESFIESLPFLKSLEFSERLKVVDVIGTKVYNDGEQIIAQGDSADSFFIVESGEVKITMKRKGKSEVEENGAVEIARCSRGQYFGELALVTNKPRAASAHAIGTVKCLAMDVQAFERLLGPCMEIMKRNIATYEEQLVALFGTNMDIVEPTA
SIRT5 block: blocks human SIRT5 desuccinylation of peptide. actives 1.1% (n = 330,000). Q9NXA8. Purified SirT5, succinyl-peptide AMC, trypsin-coupled fluorescence. inhibition, % at 15 µM; in the data active = inhibition above about 15%
S100A4 inh HTS: blocks human S100A4 binding to myosin IIA peptide; AID 652163; actives 0.14% (n = 360,000); P26447; inhibition, % at 10.7 µM; S100A4/TAMRA-MyoIIA peptide fluorescence polarization;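 active = mean inhibition of at least 70% across replicates, with every replicate also reaching that level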
Target sequence (P26447 whole entry, looked up): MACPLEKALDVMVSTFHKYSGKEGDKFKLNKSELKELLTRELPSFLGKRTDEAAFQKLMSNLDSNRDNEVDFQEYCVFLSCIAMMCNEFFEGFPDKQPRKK
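Compound dosing: one dose per compound; test system: human S100A4 monomer with TAMRA-labelled myosin IIA peptide; probe or stimulus: TAMRA-labelled myosin IIA heavy-chain peptide probe, 5 nM; medium: HEPES buffer with Ca2+, pH 7.2; schedule: 5 min incubation before reading; benchmarks: neutral control DMSO, positive control TFP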
* hit, by the source's call; / = no result given; ! = not confirmed by another sample.

SMILES	PKA-R1A act	CRFBP-R2 block	PKA-R2B act	SIRT5 block	S100A4 inh HTS
CCOC(=O)Oc1ccc2c(=O)c(Oc3cccc(C)c3)coc2c1	0	52*	11	2	1
O=C(/C=C/c1ccco1)NC(=S)Nc1cccc(C(=O)O)c1	-3	4	2	22*	-6
CCCC#Cc1ccc2c(c1)O[C@H](CN(C)Cc1ccccc1)[C@@H](C)CN([C@H](C)CO)S2(=O)=O	/	/	/	20*	-4
CCCNC(=O)N1CC2(C1)[C@H](c1ccccc1)[C@H](CO)N2C(=O)C1CC1	/	/	/	24*	5
COc1ccc(S(=O)(=O)Nc2ccc3c(c2)C(=O)N([C@H](C)CO)C[C@H](C)[C@@H](CN(C)Cc2ccc(Oc4ccccc4)cc2)O3)cc1	/	/	/	22*	0
COc1ccc(C(=O)Nc2ccc(O)c3ccccc23)cc1	-17	4	-4	3	-3
COc1ccc(CN(C)C[C@H]2Oc3ccc(NS(=O)(=O)c4c(C)noc4C)cc3CC(=O)N([C@@H](C)CO)C[C@H]2C)cc1	/	/	/	-1	5
O=C(Nc1cc(F)ccc1F)N[C@@H]1CC[C@H](CCn2cc(C3CC3)nn2)O[C@@H]1CO	/	/	/	3	-7
CCC(=O)Nc1ccc2c(c1)OC[C@@H](C)N(C(=O)CC1CC1)C[C@H](C)[C@@H](OC)CN(C)C2=O	/	/	/	1	-3
COc1ccc(CN(C)C[C@@H]2OCCCC[C@@H](C)Oc3ccc(NS(=O)(=O)c4cn(C)cn4)cc3C(=O)N([C@H](C)CO)C[C@H]2C)cc1	/	/	/	1	-5
Cc1cccc(-c2noc(C(C)NC(=O)c3ccco3)n2)c1 (stereo not drawn)	-8	108*	-14	-1	-4
COc1ccc(CCNC(N)=S)cc1OC	5	63*	-6	/	/
CCC1CCCCN1CCCNC(=O)c1cn(C)c2ccc(S(=O)(=O)N(C)C3CCCCC3)cc2c1=O (stereo not drawn)	6	56*	-3	1	-3
N#Cc1c(Cl)nc2c(c1C#N)CCCC2	-6	107*	-9	0	-4
COc1ccccc1NC(=O)CN1C(=O)CCS(=O)(=O)c2ccccc21	7	84*	-4	/	/
CCc1ccc(OCCSc2nc3ccccc3n2CC(=O)O)cc1	9	-5	2	-4	1
CCOc1ccc(CNC(=O)CCCC(=O)n2ncc3cc(C)ccc32)cc1	-7	-7	-10	15*	-2
C[C@@H]1CCCCO[C@@H](CN(C)Cc2ccc(Cl)c(Cl)c2)[C@@H](C)CN([C@@H](C)CO)C(=O)c2cc(NS(=O)(=O)c3cn(C)cn3)ccc2O1	/	/	/	2	13
CCOC(=O)C(NC(=O)CC(C)C)(Nc1sc(C)c(CC)c1C#N)C(F)(F)F (stereo not drawn)	-7	51*	-6	0	2
Cc1ccc(S(=O)(=O)Nc2ccc3c(c2)C(=O)N([C@H](C)CO)C[C@@H](C)[C@H](CN(C)S(=O)(=O)c2ccc(F)cc2)OCCCC[C@@H](C)O3)cc1	/	/	/	14	-17
C[C@@H]1CCCCO[C@@H](CN(C)S(=O)(=O)c2ccc(Cl)cc2)[C@H](C)CN([C@@H](C)CO)C(=O)c2cc(NC(=O)c3ccncc3)ccc2O1	/	/	/	6	-22
OC(COc1ccc(Br)cc1)CN1CCC(Cc2ccccc2)CC1 (stereo not drawn)	-1	-36	7	30*	-2
O=S(=O)(c1ccc(F)cc1)N1CCCCN2[C@@H](CO)[C@H](c3ccc(-c4ccccc4F)cc3)[C@@H]2C1	/	/	/	22*	2
CC1=C(C(=O)N(C)C)CC(CC(=O)NCC2CCCCC2)C(=O)N1CCC1=CCCCC1 (stereo not drawn)	-3	3	-3	-5	-2
COCC(=O)N(C)C[C@@H]1Oc2ncc(-c3cccc(OC)c3)cc2C(=O)N([C@@H](C)CO)C[C@@H]1C	/	/	/	-2	39
SMILES	PKA-R1A act	CRFBP-R2 block	PKA-R2B act	SIRT5 block	S100A4 inh HTS
C[C@@H]1CN([C@H](C)CO)C(=O)CCCn2nncc2CO[C@H]1CN(C)Cc1cccnc1	-11	-18	-2	17*!	-1
O=C(N[C@H]1C=C[C@H](CC(=O)N2CCc3ccccc3C2)O[C@@H]1CO)C1CCOCC1	/	/	/	0	6
C[C@@H]1CCCCO[C@H](CN(C)C(=O)Cc2ccccc2)[C@@H](C)CN([C@@H](C)CO)C(=O)c2cc(NC(=O)CCCN(C)C)ccc2O1	/	/	/	-2	1
O=C(C[C@H]1CC[C@@H]2[C@H](COC[C@H](O)CN2C(=O)Cc2ccccc2)O1)NC1CCCC1	/	/	/	4	-1
O=C(NCCO)c1c(O)c2cccc3c2n(c1=O)CC3	-3	56*	6	/	/
O=c1c2ccccc2nc2n1C(CBr)CS2 (stereo not drawn)	4	4	-7	2	-2
CC(C)(CNC(=O)c1cc(Cl)c(O)c(Cl)c1)N1CCCCC1	13	55*	5	-1	-4
CO[C@H](CN(C)C(=O)C1CCOCC1)[C@@H](C)CN(C(=O)Nc1ccc(C(F)(F)F)cc1)[C@@H](C)CO	/	/	/	1	7
Cc1ccc(S(=O)(=O)N(C)C[C@H]2OCc3ccccc3-c3c(n(C)c4ccccc34)C(=O)N([C@H](C)CO)C[C@H]2C)cc1	/	/	/	20*	2
C[C@@H]1CCCCO[C@H](CN(C)S(C)(=O)=O)[C@H](C)CN([C@@H](C)CO)C(=O)c2cc(NC(=O)c3ccncc3)ccc2O1	/	/	/	5	4
C[C@H]1CN([C@@H](C)CO)C(=O)c2ccccc2-c2ccccc2CO[C@@H]1CN(C)Cc1cccc(C(F)(F)F)c1	/	/	/	19*	8
NC(N)=N/N=C/c1cc([N+](=O)[O-])ccc1O	-7	33	-3	/	/
COc1ccccc1C1CC(c2ccc(Br)cc2)=NN1C(=O)c1cccnc1 (stereo not drawn)	-3	-32	-12	/	/
C[C@@H]1CN([C@H](C)CO)C(=O)c2cc(C#Cc3ccc(F)cc3)cnc2O[C@H]1CN(C)S(C)(=O)=O	/	/	/	-3	-2
C[C@@H]1CCCCO[C@H](CN(C)C(=O)Nc2ccc3c(c2)OCO3)[C@H](C)CN([C@@H](C)CO)C(=O)c2cc(NC(=O)Nc3ccccc3)ccc2O1	/	/	/	4	-6
O=C(NNc1ccccc1[N+](=O)[O-])Nc1ccc(Cl)c(Cl)c1	-4	-44	-3	16*	-1
CC(C)C#Cc1ccc2c(c1)O[C@@H](CN(C)Cc1ccccc1)[C@@H](C)CN([C@@H](C)CO)S2(=O)=O	/	/	/	17*	4
O=C(Nc1ccccc1)c1cccc(Cn2cc(C(F)(F)F)ccc2=O)c1	-7	6	-3	24*	-3
CC(C)CC#Cc1cnc2c(c1)C(=O)N([C@@H](C)CO)C[C@H](C)[C@@H](CN(C)C(=O)c1cnccn1)O2	/	/	/	-3	9
CO[C@H]1CC[C@@H]2CCN(C)C(=O)CC3(CCCCC3)CN(C)C(=O)c3cccc(C#N)c3OC[C@H]1O2	/	/	/	-1	6

Screening results deposited in PubChem BioAssay by several laboratories.
